Screens as filed in PubChem.
Most compounds without a hit are left out; they make up all but 3% or so of the library.
5HT1E ag: 5-HT1E (human) receptor agonism; activation, % at 6 µM; 65,000 compounds, 0.69% hits; P28566; CHO 5-HT1E Ga15 NFAT-bla reporter, FRET; 0% DMSO wells, 100% control agonist wells;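 active means activation above a set limit, the screen-wide mean activation plus 3 SD, cut at about 8.5% in these data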
S1P1 ag pot: agonists and agonism potentiators of human S1P1 receptor | activation, % at 9.5 µM | AID 449 | 56,000 compounds, 0.57% hits | S1P1 CRE-bla cells, forskolin, beta-lactamase FRET, potentiator mode; S1P1 agonist co-added at EC20, 2 nM; 100% = saturating reference agonist, 0% = basal;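 active means activation above a cutoff set at the mean activation of all tested compounds plus 3 SD, cut at about 54% in these data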;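 further: forskolin at 4 µM as EC80 and the EC20 agonist is SEW2871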
HTR1A agonist: 5-HT1a (human) receptor agonism. P08908. activation, % at 10 µM. CHO 5-HT1a Ga15 NFAT-bla reporter, FRET ratio; 0% basal, 100% maximal reference agonist. AID 567. 65,000 compounds, 0.56% hits;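 active means activation above the screen-wide mean activation plus 3 SD, cut at about 19% in these data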
Target sequence (P08908 whole entry, looked up): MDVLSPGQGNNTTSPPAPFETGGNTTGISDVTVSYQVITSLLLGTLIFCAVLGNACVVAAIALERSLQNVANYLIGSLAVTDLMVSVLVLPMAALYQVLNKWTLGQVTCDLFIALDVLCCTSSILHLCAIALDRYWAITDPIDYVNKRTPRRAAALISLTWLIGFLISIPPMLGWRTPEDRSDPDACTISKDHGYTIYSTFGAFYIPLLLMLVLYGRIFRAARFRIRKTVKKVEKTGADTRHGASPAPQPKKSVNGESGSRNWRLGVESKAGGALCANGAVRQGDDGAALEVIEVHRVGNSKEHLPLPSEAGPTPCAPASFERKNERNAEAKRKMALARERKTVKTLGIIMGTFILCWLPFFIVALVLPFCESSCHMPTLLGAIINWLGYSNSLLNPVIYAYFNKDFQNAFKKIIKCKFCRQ
S1P3 ag: agonists of human S1P3 receptor; activation, % at 4.5 µM; Q99500; 60,000 compounds, 0.1% hits; S1P3 NFAT-BLA reporter cells, agonism, FRET ratio; relative to 1 µM S1P, basal subtracted; AID 373;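 active means activation above the screen-wide mean plus 3 SD, cut at about 4.5% in these data, passing the limit was not always enough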
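Benchmarks: high control 1 µM S1P / System: stable CHO line with human S1P3, Gα16, NFAT-BLA reporter / Dosing: single compound concentration, 4.5 µM final / Timing: 4 h compound at 37 °C, 2 h substrate at RT / Measured by: FRET β-lactamase substrate fluorescence, excitation 405 nm, 460/535 nm emission ratio, background-subtracted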
5-HT1A blocker: antagonists of human 5-HT1a serotonin receptor; CHO 5-HT1a Ga15 NFAT-bla reporter, antagonist mode; inhibition, % at 10 µM; 62,000 compounds, 0.68% hits;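 active means inhibition above the mean of all tested compounds plus 3 SD, cut at about 43% in these data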;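 further: receptor stimulated by 5-CT agonist at 100 nM near EC80; beta-lactamase reporter measured by ratiometric fluorescence of a cleavable substrate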
5HT1E antag: blocks the human 5-HT1E serotonin receptor; inhibition, % at 6 µM; 65,000 compounds, 0.99% hits; CHO 5-HT1E Ga15 NFAT-bla reporter, FRET, antagonist; P28566;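 active means inhibition above a set limit, the mean inhibition across every tested compound plus 3 SD, cut at about 29% in these data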;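 further: signal is the 460 over 535 nm emission ratio of beta-lactamase substrate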
Of the large screens only hits and unclear results are named; the others gave an inactive call.

O=C(c1cccc(F)c1)N1CCN(C(=O)C2CC2)CC1	none
CCCC(=O)Nc1ccc2oc(-c3ccc(OC)c(Br)c3)nc2c1	S1P1 ag pot 98
Cc1ccc(C)n1NC(=O)c1ccc(Cl)cc1Cl	none
c1ccc(-c2noc(CN3CCN(c4ccccc4)CC3)n2)cc1	none
O=C(C1CCCN(S(=O)(=O)c2ccc(Br)s2)C1)N1CCCCCC1 (configuration not stated)	HTR1A agonist 37 (no result: S1P1 ag pot, S1P3 ag)
CS(=O)(=O)N(CC(=O)N1CCCCC1)C1CCCCC1	none
O=C(NCCCN1CCOCC1)[C@@H]1CSC2c3ccccc3C(=O)N21 (some centres not stated)	none
CCCC(=O)Nc1ccc(-c2nc3cc(C)ccc3o2)cc1	S1P1 ag pot 70
OCc1cn(-c2ccccc2)nc1-c1ccc(-c2nn(-c3ccccc3)cc2CO)cc1	none (no result: S1P1 ag pot, S1P3 ag)
CCCc1nc(N)c(C#N)c(N)c1C#N	5HT1E antag 29
COc1ccc(N2C(=O)C3CCCN3C2c2cccc(Br)c2)cc1 (configuration not stated)	none
CN=c1sc2ccccc2n1CC(O)COCc1ccco1 (configuration not stated)	5HT1E ag 36 (no result: 5-HT1A blocker)
[O-][N+]1=C2CCC/C(=N\O)C2=NC12CCCCC2	none
N#Cc1cn(-c2ccccc2)nc1-c1ccccc1	5HT1E antag 33.8
CCOC(=O)C1=C(N)Oc2cc(C)n(CCc3ccc(OC)c(OC)c3)c(=O)c2C1c1cccnc1 (configuration not stated)	5HT1E antag 30.5
N#Cc1cc2c(=O)n3ccccc3nc2n(Cc2cccnc2)c1=O	HTR1A agonist 37
Cc1cc(C)cc(N(CC(=O)NCc2cccnc2)S(C)(=O)=O)c1	5HT1E ag 16.6
CCCCN(C)CCCNC(=O)Cn1c(=O)sc2ccccc21	5HT1E ag 70 (no result: S1P1 ag pot, S1P3 ag)
O=C(c1ccco1)N1CCN(c2ncnc3c2cnn3-c2ccccc2)CC1	none
CCOC(=O)c1c(C)nc(-c2ccccc2)nc1NC(=O)CC	5HT1E ag 68
Cc1noc(C)c1COC(=O)CCc1nc2ccccc2c(=O)[nH]1	none
COC(=O)c1ccc(NC(=O)CS(=O)(=O)Cc2ccccc2)cc1	none
COc1ccc(C(=O)NCc2nnc(SCC(=O)N3CCCCC3)o2)cc1OC	none (no result: S1P1 ag pot, S1P3 ag)
CC1CC(C(F)(F)C(F)(F)F)n2nc(C(=O)O)cc2N1 (configuration not stated)	none
CCn1c(=O)cc(SCC(=O)NCCCN2CCN(c3ccccc3F)CC2)c2ccccc21	5-HT1A blocker 68.6
CCOc1cc(-c2nnc(-c3ccco3)o2)cc(OCC)c1OCC	none
CCOC(=O)C1CCN(c2ncnc3c2oc2ccccc23)CC1	S1P1 ag pot 96.8
c1coc(CNC2CCCCCCC2)c1	HTR1A agonist 42
O=C1c2oc3ccc(F)cc3c(=O)c2C(c2cccc(O)c2)N1CCCN1CCOCC1 (configuration not stated)	5HT1E ag 30.1
Cc1ccc(NCc2nnc(SCC(N)=O)n2CCc2ccccc2)cc1	none
CSc1nc2ccc(Nc3nc(N4CCOCC4)nc(N4CCOCC4)n3)cc2s1	5HT1E antag 32.8
COc1ccc2c(=O)c3c(=O)n(Cc4ccco4)c(C4CCCCC4)nc3oc2c1	none
N#CCCN(Cc1cccnc1)C(=O)Nc1cccc(Cl)c1	none
Cc1nn(Cc2ccc(Cl)cc2)c(C)c1NC(=O)c1cc(-c2ccco2)on1	none
O=C(c1ccco1)N1CCN(CC2CC3C=CC2C3)CC1 (configuration not stated)	none
O=C1C(c2ccc(F)cc2)N(Cc2ccc3c(c2)OCO3)C(=O)CN1C1CCCCC1 (configuration not stated)	none (no result: S1P1 ag pot, S1P3 ag)
COc1ccccc1N1CCN(C(=O)C2CCN(S(=O)(=O)c3ccc(Cl)cc3)CC2)CC1	none
CN1C(=O)NC(NC(=O)c2ccco2)(C(F)(F)F)C1=O (configuration not stated)	none (no result: 5-HT1A blocker)
